Laboratory results taken from ChEMBL document CHEMBL5120809, “Dimers of isatin derived α-methylene-γ-butyrolactone as potent anti-cancer agents” (Bioorg Med Chem Lett, 2022).
Activity calls are given as the source filed them. The calls are words filed in the database; no cut-off is given here.

What was measured:
OVCAR-5 [1] = assay: Antiproliferative activity against human OVCAR-5 cells assessed as cell growth inhibition measured after 3 days by cell viability assay; type: functional, cell-based; settings: OVCAR-5, 72 h
MIA PaCa-2 = assay: Antiproliferative activity against human MIA PaCa-2 cells assessed as cell growth inhibition measured after 3 days by cell viability assay; type: functional, cell-based; settings: MIA PaCa-2, 72 h
A2780 [2] = assay: Antiproliferative activity against human A2780 cells assessed as cell growth inhibition measured after 3 days by cell viability assay; type: functional, cell-based; settings: A2780, 72 h
[3] = target: Transcription factor p65 (Homo sapiens) (UniProt Q04206); assay: Covalent modification of RELA in human OVCAR-5 cells assessed as high molecular weight band formation at 10 uM incubated for 2 hrs by Western blot analysis; type: cell-based; settings: filed as modulator
Sequence of Transcription factor p65 (Homo sapiens) (Q04206 whole entry): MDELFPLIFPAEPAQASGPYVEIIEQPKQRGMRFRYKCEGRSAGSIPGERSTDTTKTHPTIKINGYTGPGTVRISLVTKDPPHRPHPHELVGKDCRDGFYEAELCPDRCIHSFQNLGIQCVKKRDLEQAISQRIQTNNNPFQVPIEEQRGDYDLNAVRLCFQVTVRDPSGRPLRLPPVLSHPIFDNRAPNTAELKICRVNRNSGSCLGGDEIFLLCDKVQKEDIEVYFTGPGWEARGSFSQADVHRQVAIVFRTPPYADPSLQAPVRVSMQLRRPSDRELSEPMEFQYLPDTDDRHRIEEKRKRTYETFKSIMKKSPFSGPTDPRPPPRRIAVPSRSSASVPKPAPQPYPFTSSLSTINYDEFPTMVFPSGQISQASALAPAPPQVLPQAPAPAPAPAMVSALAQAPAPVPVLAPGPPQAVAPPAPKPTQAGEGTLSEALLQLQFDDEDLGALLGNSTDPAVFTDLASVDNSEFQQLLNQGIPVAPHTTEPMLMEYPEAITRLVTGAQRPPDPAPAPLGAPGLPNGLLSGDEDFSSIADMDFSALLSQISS
Procedure, shortened: (§1)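 Non-transformed immortalized fallopian tube epithelial FT282C11, MiaPaCa2 or OVCAR5 cells treated with or without compound; lysates analysed by western blot probed with RELA antibody for high molecular weight bands.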

[4] = target: Transcription factor p65 (Homo sapiens) (UniProt Q04206); assay: Covalent modification of RELA in human MIA PaCa-2 cells assessed as increase in PARP cleavage at 10 uM incubated for 2 hrs by Western blot analysis; type: cell-based; settings: filed as modulator
Procedure, shortened: (§2)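 Cancer cells treated with or without compound; lysates analysed by western blot for PARP cleavage.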

A2780 [5] = assay: Inhibition of cell migration in human A2780 cells at 500 nM measured up to 48 hrs by wound healing scratch assay; type: functional; set-up: scale not given: the % may be the effect or the level left
Procedure, shortened: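 Wound-healing scratch assay: A2780 cells treated with DMSO or 500nM compound, imaged at 0, 12, 24 and 48h; wound closure quantified relative to DMSO wells.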

CCRF-CEM = assay: Antiproliferative activity against human CCRF-CEM cells assessed as cell growth inhibition by measuring reduction in net protein increase inhibition by SRB assay; type: functional; settings: pooled result: one value given for 6 cell lines, strains, targets or settings
A2780 [6] = assay: Inhibition of colony formation in human A2780 cells measured every day up to 4 days by IncuCyte live-cell imaging assay; type: functional, cell-based; settings: DDE = dose-dependent effect
Procedure, shortened: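 A2780 ovarian cancer cells sparsely plated and grown with or without compound for 4 days under continuous Incucyte S3 live-cell imaging; colonies quantified against DMSO-treated wells at several time points.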

Homo sapiens = organism: Homo sapiens; assay: Covalent modification of N-terminal hexa-his-tagged human recombinant IKKbeta/ N-terminus mouse recombinant RELA (1 to 325 residues) assessed as tertiary complex formation with RELA by measuring high molecular weight band formation at 1:1:1 protein/protein to compound concentration measured after 24 hrs by SDS-PAGE based silver staining analysis; settings: filed as modulator
Procedure, shortened: (§3)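 Recombinant RELA and/or IKKβ proteins incubated in vitro with compound at equimolar or 10x concentration; mixtures resolved by SDS-PAGE and silver stained to detect the recombinant proteins and high molecular weight bands.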

[7] = target: Transcription factor p65 (Homo sapiens) (UniProt Q04206); assay: Covalent modification of RELA in TNF-alpha induced human OVCAR-5 cells assessed as inhibition of nuclear localization of protein at 10 uM pretreated for 2 hrs followed by TNF-alpha stimulation for 10 mins by Western blot analysis; type: cell-based; settings: filed as modulator
Procedure, shortened: (§4)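 Two sets of OVCAR5 cells treated with DMSO or compound; one set stimulated with TNFα, the other left unstimulated as control; read-out by western blot.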

[8] = target: Transcription factor p65 (Homo sapiens) (UniProt Q04206); assay: Covalent modification of RELA in human OVCAR-5 cells assessed as high molecular weight band formation incubated for 2 hrs by Western blot analysis; type: cell-based; settings: filed as modulator; procedure, shortened: as §1
[9] = target: Transcription factor p65 (Homo sapiens) (UniProt Q04206); assay: Covalent modification of RELA in human FT282C11 cells assessed as high molecular weight band formation at 10 uM incubated for 2 hrs by Western blot analysis; type: cell-based; settings: filed as modulator; procedure, shortened: as §1
[10] = target: Transcription factor p65 (Homo sapiens) (UniProt Q04206); assay: Covalent modification of RELA in human OVCAR-5 cells assessed as increase in PARP cleavage at 10 uM incubated for 2 hrs by Western blot analysis; type: cell-based; settings: filed as modulator; procedure, shortened: as §2
[11] = target: Transcription factor p65 (Homo sapiens) (UniProt Q04206); assay: Covalent modification of RELA in TNF-alpha induced human OVCAR-5 cells assessed as inhibition of phosphorylation of IkappaB-alpha at 10 uM pretreated for 2 hrs followed by TNF-alpha stimulation for 10 mins by Western blot analysis; type: cell-based; settings: filed as modulator; procedure, shortened: as §4
SF-268 = assay: Antiproliferative activity against human SF-268 cells assessed as reduction in the net protein increase inhibition by SRB assay; type: functional; settings: pooled result: one value given for 6 cell lines, strains, targets or settings
OVCAR-5 [12] = assay: Antiproliferative activity against human OVCAR-5 cells assessed as cell growth inhibition at 1.11 to 10 uM incubated for 6 hrs followed by compound removal and measured up to 72 hrs by IncuCyte live-cell imaging assay; type: functional, cell-based
[13] = target: Transcription factor p65 (Homo sapiens) (UniProt Q04206); assay: Covalent modification of RELA in human MIA PaCa-2 cells assessed as high molecular weight band formation at 10 uM incubated for 2 hrs by Western blot analysis; type: cell-based; settings: filed as modulator; procedure, shortened: as §1
[14] = target: T1, Inhibitor of nuclear factor kappa-B kinase subunit beta (Homo sapiens) (UniProt O14920); assay: Covalent modification of N-terminal hexa-his-tagged human recombinant IKKbeta assessed as high molecular weight band formation at 1:1 protein to compound concentration measured after 24 hrs by SDS-PAGE based silver staining analysis; settings: filed as modulator; procedure, shortened: as §3
T1 sequence (whole entry): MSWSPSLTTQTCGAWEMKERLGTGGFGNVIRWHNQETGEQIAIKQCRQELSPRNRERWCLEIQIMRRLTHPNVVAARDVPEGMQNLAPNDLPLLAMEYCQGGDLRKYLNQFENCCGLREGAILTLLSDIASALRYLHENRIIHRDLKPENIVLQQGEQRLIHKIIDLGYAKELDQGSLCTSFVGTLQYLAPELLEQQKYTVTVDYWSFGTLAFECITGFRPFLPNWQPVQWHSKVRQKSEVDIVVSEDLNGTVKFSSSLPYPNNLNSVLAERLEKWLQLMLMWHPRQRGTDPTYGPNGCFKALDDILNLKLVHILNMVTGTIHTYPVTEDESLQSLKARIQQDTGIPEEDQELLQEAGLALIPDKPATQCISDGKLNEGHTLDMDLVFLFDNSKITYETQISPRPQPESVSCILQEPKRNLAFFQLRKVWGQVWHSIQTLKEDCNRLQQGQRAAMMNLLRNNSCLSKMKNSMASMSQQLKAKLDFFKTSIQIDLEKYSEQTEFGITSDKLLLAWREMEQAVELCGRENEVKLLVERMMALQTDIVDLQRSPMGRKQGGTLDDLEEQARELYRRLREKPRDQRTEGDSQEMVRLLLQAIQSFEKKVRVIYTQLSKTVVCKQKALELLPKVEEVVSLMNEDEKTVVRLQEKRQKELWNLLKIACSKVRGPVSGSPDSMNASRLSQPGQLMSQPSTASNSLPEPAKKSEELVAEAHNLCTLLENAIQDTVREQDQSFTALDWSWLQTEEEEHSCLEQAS

[15] = target: Transcription factor p65 (Homo sapiens) (UniProt Q04206); assay: Inhibition of TNF-alpha induced RELA in human A549 cells assessed as reduction in NFkappaB mediated gene expression pretreated for 2 hrs followed by TNF-alpha stimulation for 3 hrs by […]; type: cell-based; settings: filed as modulator, DDE = dose-dependent effect
Procedure, shortened: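 TNFα-induced NFκB reporter assay run as a dose-response with compound.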

SMILES	IC50 (OVCAR-5 [1])	IC50 (MIA PaCa-2)	IC50 (A2780 [2])	also measured
C=C1CC2(OC1=O)C(=O)N(CCCCCCCCCN1C(=O)C3(CC(=C)C(=O)O3)c3ccccc31)c1ccccc12 (stereo unspecified)	480 nM	1220 nM	1080 nM	
C=C1CC2(OC1=O)C(=O)N(CCCCCN1C(=O)C3(CC(=C)C(=O)O3)c3ccccc31)c1ccccc12 (stereo unspecified)	90 nM	200 nM	270 nM	
C=C1CC2(OC1=O)C(=O)Nc1ccccc12 (stereo unspecified)	3130 nM	2050 nM	990 nM	
C=C1CC2(OC1=O)C(=O)N(CCCCCCCCCCCN1C(=O)C3(CC(=C)C(=O)O3)c3ccccc31)c1ccccc12 (stereo unspecified)	830 nM	2030 nM	770 nM	
C=C1CC2(OC1=O)C(=O)N(CCCCCCCCCCCCN1C(=O)C3(CC(=C)C(=O)O3)c3ccccc31)c1ccccc12 (stereo unspecified)	420 nM	1500 nM	500 nM	
C=C1CC2(OC1=O)C(=O)N(CCCN1C(=O)C3(CC(=C)C(=O)O3)c3ccccc31)c1ccccc12 (stereo unspecified)	90 nM	130 nM	230 nM	Activity [3]: Active; Activity [4]: Active; Activity (A2780 [5]): 50%; GI50 (CCRF-CEM): 380 nM; inhibition (A2780 [6]): Dde; Activity (Homo sapiens): Active; Activity [7]: Active; Activity [8]: Active; Activity [9]: Active; Activity [10]: Active; Activity [11]: Active; GI50 (SF-268): 1760 nM; Activity (OVCAR-5 [12]): Active; Activity [13]: Active; Activity [14]: Active; inhibition [15]: Dde
C=C1CC2(OC1=O)C(=O)N(Cc1ccc(CN3C(=O)C4(CC(=C)C(=O)O4)c4ccccc43)cc1)c1ccccc12 (stereo unspecified)	180 nM	270 nM	310 nM	
C=C1CC2(OC1=O)C(=O)N(CCCCN1C(=O)C3(CC(=C)C(=O)O3)c3ccccc31)c1ccccc12 (stereo unspecified)	150 nM		360 nM	
CC1CC2(OC1=O)C(=O)N(CCCCCCCN1C(=O)C3(CC(C)C(=O)O3)c3ccccc31)c1ccccc12 (stereo unspecified)	> 10000 nM	> 10000 nM	> 10000 nM	
C=C1CC2(OC1=O)C(=O)N(CCCCCCCCN1C(=O)C3(CC(=C)C(=O)O3)c3ccccc31)c1ccccc12 (stereo unspecified)	390 nM	740 nM	600 nM	
C=C1CC2(OC1=O)C(=O)N(CCCCCCN1C(=O)C3(CC(=C)C(=O)O3)c3ccccc31)c1ccccc12 (stereo unspecified)	300 nM	230 nM	410 nM	
C=C1CC2(OC1=O)C(=O)N(CCN1C(=O)C3(CC(=C)C(=O)O3)c3ccccc31)c1ccccc12 (stereo unspecified)	320 nM		390 nM	
C=C1CC2(OC1=O)C(=O)N(CCCCCCCCCCN1C(=O)C3(CC(=C)C(=O)O3)c3ccccc31)c1ccccc12 (stereo unspecified)	410 nM	560 nM	490 nM	
C=C1CC2(OC1=O)C(=O)N(CCCCCCCN1C(=O)C3(CC(=C)C(=O)O3)c3ccccc31)c1ccccc12 (stereo unspecified)	340 nM	260 nM	410 nM	
